Assay results from ChEMBL document CHEMBL3627676, “Modulation of disulfide dual ENKephalinase inhibitors (DENKIs) activity by a transient N-protection for pain alleviation by oral route” (Eur J Med Chem, 2015).
Activity calls are given as the source filed them.

What was measured:
Mus musculus [1] = experiment: Antinociceptive activity in OF1 mouse assessed as increase in jump latency at 150 mg/kg, po by hot plate test; assay type: functional, organism-based
How it was run: (§1)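 Hot plate test in male OF1 mice (20–25 g). 150 mg/kg given per os in EtOH/PEG400/H2O (1/4/5). Jump latency recorded by stop-watch, cut-off 240 s, followed over time. Mean ± sem, n = 7–8 per group.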

Mus musculus [2] = experiment: Antinociceptive activity in OF1 mouse assessed as increase in jump latency at 10 mg/kg, iv by hot plate test; assay type: functional, organism-based
How it was run: (§2)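 Hot plate in male OF1 mice. 10 mg/kg given iv in EtOH/Cremophor/H2O (1/1/8) or EtOH/Tween 80/H2O (1/1/8). Jump latency recorded with a 240 s cut-off over a time course. n = 6 per group.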

Mus musculus [3] = experiment: Analgesic activity in OF1 mouse assessed as decrease in hindpaw licking at 50 mg/kg ,po administered 20 mins prior to formalin challenge by formalin test; assay type: functional; set-up: scale not given: the % may be the effect or the level left
How it was run: (§3)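 Male OF1 mice, 25e32 g, 50 mg/kg given orally in ethanol/0.5% methylcellulose in water (1.5/98.5) before formalin. After 30 min adaptation, 20 µL of 5% formalin injected s.c. into the hindpaw. Licking/biting of the injected paw timed by stop-watch during the early phase (0–5 min). Analgesia (%) versus vehicle, n = 6–8 per group.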

Mus musculus [4] = experiment: Analgesic activity in OF1 mouse assessed as decrease in hindpaw licking at 50 mg/kg ,po administered 60 mins prior to formalin challenge by formalin test; assay type: functional; set-up: scale not given: the % may be the effect or the level left; how it was run: as §3
Mus musculus [5] = experiment: Analgesic activity in OF1 mouse assessed as decrease in hindpaw licking at 50 mg/kg ,po administered 120 mins prior to formalin challenge by formalin test; assay type: functional; how it was run: as §3
Mus musculus [6] = experiment: Antinociceptive activity in po dosed OF1 mouse assessed as increase in jump latency by hot plate test; assay type: functional, organism-based; how it was run: as §1
Aminopeptidase N = Aminopeptidase N (Homo sapiens, UniProt P15144); experiment: Inhibition of recombinant human Aminopeptidase N using L-Ala-beta-NA as substrate preincubated for 30 mins followed by substrate addition measured after 30 mins by fluorometry
Aminopeptidase N, sequence (P15144 whole entry): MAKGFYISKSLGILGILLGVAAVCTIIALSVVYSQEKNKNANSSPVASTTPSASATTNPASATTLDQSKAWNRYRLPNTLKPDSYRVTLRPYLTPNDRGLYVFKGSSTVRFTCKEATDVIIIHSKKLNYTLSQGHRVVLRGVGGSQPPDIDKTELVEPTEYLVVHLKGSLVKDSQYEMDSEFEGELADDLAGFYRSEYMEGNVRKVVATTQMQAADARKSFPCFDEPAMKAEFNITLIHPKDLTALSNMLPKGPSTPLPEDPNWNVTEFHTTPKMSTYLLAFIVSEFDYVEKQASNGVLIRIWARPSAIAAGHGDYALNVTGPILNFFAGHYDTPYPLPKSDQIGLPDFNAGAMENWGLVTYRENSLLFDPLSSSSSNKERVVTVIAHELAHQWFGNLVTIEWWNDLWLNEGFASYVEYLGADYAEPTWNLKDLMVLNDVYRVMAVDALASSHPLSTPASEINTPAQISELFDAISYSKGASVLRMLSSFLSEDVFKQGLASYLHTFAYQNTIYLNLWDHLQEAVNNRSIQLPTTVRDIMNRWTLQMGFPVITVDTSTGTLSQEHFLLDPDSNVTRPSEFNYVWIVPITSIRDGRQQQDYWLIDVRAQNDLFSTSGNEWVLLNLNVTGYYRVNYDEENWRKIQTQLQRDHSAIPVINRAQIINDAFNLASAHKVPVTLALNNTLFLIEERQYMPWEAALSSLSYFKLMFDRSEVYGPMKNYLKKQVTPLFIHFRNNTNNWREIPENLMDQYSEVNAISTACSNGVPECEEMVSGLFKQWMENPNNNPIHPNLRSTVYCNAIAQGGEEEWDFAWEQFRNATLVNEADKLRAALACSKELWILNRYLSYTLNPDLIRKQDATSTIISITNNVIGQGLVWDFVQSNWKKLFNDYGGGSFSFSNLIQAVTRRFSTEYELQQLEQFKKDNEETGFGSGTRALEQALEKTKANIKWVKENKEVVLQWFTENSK

Neprilysin = Neprilysin (Homo sapiens, UniProt P08473); experiment: Inhibition of recombinant human Neprilysin using Suc-Ala-Ala-Phe-AMC as substrate preincubated for 30 mins followed by substrate addition measured after 30 mins by fluorometry
Neprilysin, sequence (P08473 whole entry): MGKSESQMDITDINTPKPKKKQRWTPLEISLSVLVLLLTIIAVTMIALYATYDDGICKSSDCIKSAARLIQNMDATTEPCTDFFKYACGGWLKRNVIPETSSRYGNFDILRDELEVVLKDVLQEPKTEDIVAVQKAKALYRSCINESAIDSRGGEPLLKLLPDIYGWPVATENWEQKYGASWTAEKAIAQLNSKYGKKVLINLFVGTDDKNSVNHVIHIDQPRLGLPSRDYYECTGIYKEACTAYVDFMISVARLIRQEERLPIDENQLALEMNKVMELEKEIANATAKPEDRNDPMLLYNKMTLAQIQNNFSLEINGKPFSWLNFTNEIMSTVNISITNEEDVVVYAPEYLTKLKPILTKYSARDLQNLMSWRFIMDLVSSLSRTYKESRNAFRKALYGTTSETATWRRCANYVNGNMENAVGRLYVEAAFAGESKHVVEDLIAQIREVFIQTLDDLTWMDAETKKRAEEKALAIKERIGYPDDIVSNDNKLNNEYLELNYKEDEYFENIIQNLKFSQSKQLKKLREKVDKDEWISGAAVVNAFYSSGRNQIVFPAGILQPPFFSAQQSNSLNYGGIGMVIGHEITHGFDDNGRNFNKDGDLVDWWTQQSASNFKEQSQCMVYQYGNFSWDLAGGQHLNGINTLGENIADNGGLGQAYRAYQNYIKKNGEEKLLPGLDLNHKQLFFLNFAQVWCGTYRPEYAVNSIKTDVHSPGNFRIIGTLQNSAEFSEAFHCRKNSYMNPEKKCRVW

Mus musculus [7] = experiment: Antinociceptive activity in iv dosed OF1 mouse assessed as increase in jump latency by hot plate test; assay type: functional, organism-based; how it was run: as §2
Mus musculus [8] = experiment: Analgesic activity in OF1 mouse assessed as decrease in hindpaw licking at 50 mg/kg ,po administered 90 mins prior to formalin challenge by formalin test; assay type: functional; set-up: scale not given: the % may be the effect or the level left; how it was run: as §3
Mus musculus [9] = experiment: Analgesic activity in OF1 mouse assessed as decrease in hindpaw licking at 50 mg/kg ,po administered 150 mins prior to formalin challenge by formalin test; assay type: functional; set-up: scale not given: the % may be the effect or the level left; how it was run: as §3
Mus musculus [10] = experiment: Analgesic activity in OF1 mouse assessed as decrease in hindpaw licking at 50 mg/kg ,po administered 210 mins prior to formalin challenge by formalin test relative to control; assay type: functional, organism-based; how it was run: as §3
Plasma [11] = experiment: Prodrug conversion in Sprague-Dawley rat plasma assessed as formation of 1-{1-[2-(Carboxymethyl-carbamoyl)-3-phenyl-propyldisulfanylmethyl]-3-methylsulfanyl-propylcarbamoyloxy}-ethyl isobutyrate at 800 uM incubated for 1 to 60 mins by LC/MS analysis; assay type: ADME, cell-free
How it was run: (§4)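 Prodrug at 800 µM final concentration incubated at 37 °C in male Sprague-Dawley rat plasma (heparin lithium; 66 mg protein/mL) for 1, 5, 15, 30 and 60 min. Reaction stopped with absolute EtOH. Parent and metabolites monitored by LC/MS, in triplicate.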

Plasma [12] = experiment: Prodrug conversion in Sprague-Dawley rat plasma assessed as formation of (S)-2-((S)-3-(((S)-2-amino-4-(methylthio)butyl)disulfanyl)-2-benzylpropanamido)propanoic acid at 800 uM incubated for 1 to 60 mins by LC/MS analysis; assay type: ADME, cell-free; how it was run: as §4
Plasma [13] = experiment: Prodrug conversion in Sprague-Dawley rat plasma assessed as formation of PL37 at 800 uM incubated for 1 to 60 mins by LC/MS analysis; assay type: ADME, cell-free; how it was run: as §4
Plasma [14] = experiment: Drug level in Sprague-Dawley rat plasma treated with 1-(1-{2-[(1-Ethoxycarbonyloxy-ethoxycarbonylmethyl)-carbamoyl]-3-phenyl-propyldisulfanylmethyl}-3-methylsulfanyl-propylcarbamoyloxy)-ethyl isobutyrate at 800 uM incubated for 1 to 60 mins by LC/MS analysis; assay type: ADME, cell-free; how it was run: as §4
Mus musculus [15] = experiment: Antiallodynic activity in po dosed OF1 mouse partial sciatic nerve ligation model assessed as increase in mechanical threshold to pressure after 30 mins by von Frey test; assay type: functional, organism-based
How it was run: (§5)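 PSNL mice (male OF1, 16–18 g; partial sciatic ligation of 33–50% under isoflurane). Oral gavage at 12.5, 25 or 50 mg/kg in EtOH/0.5% methylcellulose (1.5/98.5). Von Frey up-down withdrawal thresholds measured on ipsilateral and contralateral paws before dosing and at 30, 60 and 120 min. Kruskal-Wallis with Dunn's test.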

Mus musculus [16] = experiment: Antiallodynic activity in po dosed OF1 mouse partial sciatic nerve ligation model assessed as increase in mechanical threshold to pressure after 60 mins by von Frey test; assay type: functional, organism-based; how it was run: as §5
Mus musculus [17] = experiment: Antiallodynic activity in po dosed OF1 mouse partial sciatic nerve ligation model assessed as increase in mechanical threshold to pressure after 120 mins by von Frey test; assay type: functional, organism-based; how it was run: as §5
Mus musculus [18] = experiment: Antiallodynic activity in OF1 mouse partial sciatic nerve ligation model assessed as increase in mechanical threshold to pressure at 50 mg/kg, po after 45 to 60 mins by von Frey test; assay type: functional, organism-based
Mus musculus [19] = experiment: Antiallodynic activity in po dosed OF1 mouse partial sciatic nerve ligation model assessed as increase in mechanical threshold to pressure at 25 mg/kg, po after 30 mins by von Frey test; assay type: functional; how it was run: as §5
Mus musculus [20] = experiment: Antiallodynic activity in po dosed OF1 mouse partial sciatic nerve ligation model assessed as increase in mechanical threshold to pressure at 25 mg/kg, po after 60 mins by von Frey test; assay type: functional; how it was run: as §5
Mus musculus [21] = experiment: Antiallodynic activity in po dosed OF1 mouse partial sciatic nerve ligation model assessed as increase in mechanical threshold to pressure at 25 mg/kg, po after 120 mins by von Frey test; assay type: functional; how it was run: as §5
Mus musculus [22] = experiment: Antiallodynic activity in OF1 mouse partial sciatic nerve ligation model assessed as increase in mechanical threshold to pressure at 50 mg/kg, po after 45 mins by von Frey test; assay type: functional
How it was run: (§6)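 PSNL in male OF1 mice (16–18 g): under isoflurane, a tight ligation placed around 33–50% of the right sciatic nerve. 50 mg/kg given by oral gavage in EtOH/0.5% methylcellulose (1.5/98.5). Paw withdrawal threshold (g) measured with von Frey filaments by up-down method before dosing and at 45, 90 and 150 min. n = 5–7 per group.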

Mus musculus [23] = experiment: Antiallodynic activity in OF1 mouse partial sciatic nerve ligation model assessed as increase in mechanical threshold to pressure at 50 mg/kg, po after 90 mins by von Frey test; assay type: functional; how it was run: as §6
Mus musculus [24] = experiment: Antiallodynic activity in OF1 mouse partial sciatic nerve ligation model assessed as increase in mechanical threshold to pressure at 50 mg/kg, po after 150 mins by von Frey test; assay type: functional; how it was run: as §6
Mus musculus [25] = experiment: Antihyperalgesic activity in OF1 mouse partial sciatic nerve ligation model assessed as increase in […] threshold to thermal stimuli at 50 mg/kg, po measured at 90 mins by planar test relative to control; assay type: functional
How it was run: (§7)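 Male OF1 PSNL mice given 50 mg/kg orally in EtOH/0.5% methylcellulose in water (1.5/98.5). Thermal hyperalgesia assessed by plantar test as paw withdrawal to a thermal stimulus, expressed relative to the contralateral paw, at time points up to 150 min.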

Mus musculus [26] = experiment: Antihyperalgesic activity in OF1 mouse partial sciatic nerve ligation model assessed as increase in […] threshold to thermal stimuli at 50 mg/kg, po measured upto 150 mins by planar test; assay type: functional, organism-based; how it was run: as §7

Structure (SMILES)	Activity (Mus musculus [6])	Activity (Mus musculus [7])	Activity (Mus musculus [8])	Activity (Mus musculus [9])	Activity (Mus musculus [10])	also measured
CCOC(=O)OC(C)OC(=O)CNC(=O)[C@@H](CSSC[C@@H](N)CCSC)Cc1ccccc1.O=C(O)/C=C/C(=O)O (some centres undefined)						Activity (Mus musculus [1]): Active; Activity (Mus musculus [2]): Active; Activity (Mus musculus [3]): 62%; Activity (Mus musculus [4]): 31%; Activity (Mus musculus [5]): inactive
C[S+]([O-])CC[C@H](N)CSSC[C@@H](Cc1ccccc1)C(=O)NCC(=O)O (some centres undefined)	Active					
C[S+]([O-])CC[C@H](N)CSSCC1(C(=O)N[C@@H](CC(=O)O)C(=O)O)CCCC1 (some centres undefined)	Active					
C[S+]([O-])CC[C@H](N)CSSC[C@@H](Cc1ccccc1)C(=O)NCC(=O)OCc1ccccc1 (some centres undefined)	Active					
O=C(O)C[C@H](NC(=O)C1(CS)CCCC1)C(=O)O						Ki (Aminopeptidase N): > 10 µM
C[S+]([O-])CC[C@H](N)CS (some centres undefined)						Ki (Neprilysin): > 10 µM
CC(OC(=O)N[C@@H](CC[S+](C)[O-])CSSCC1(C(=O)N[C@@H](CC(=O)O)C(=O)O)CCCC1)OC(=O)C(C)C (some centres undefined)	inactive	inactive	46%	47%	inactive	
CCOC(=O)OC(C)OC(=O)CNC(=O)[C@@H](CSSC[C@H](CCSC)NC(=O)OC(C)OC(=O)C(C)C)Cc1ccccc1 (some centres undefined)			32%	30%	inactive	Drug metabolism (Plasma [11]): metabolite_detected; Drug metabolism (Plasma [12]): metabolite_detected; Activity (Mus musculus [1]): inactive; Activity (Mus musculus [2]): inactive; Activity (Mus musculus [3]): 25%; Activity (Mus musculus [4]): 56%; Activity (Mus musculus [5]): 31%; Drug metabolism (Plasma [13]): metabolite_notdetected
CSCC[C@H](N)CSSC[C@@H](Cc1ccccc1)C(=O)NCC(=O)O	Active					Drug metabolism (Plasma [14]): metabolite_detected
CC(OC(=O)N[C@@H](CC[S+](C)[O-])CSSC[C@@H](Cc1ccccc1)C(=O)NCC(=O)O)OC(=O)C(C)C (some centres undefined)	inactive	inactive	39%	38%	inactive	Activity (Mus musculus [15]): Dose-dependent effect; Activity (Mus musculus [16]): Dose-dependent effect; Activity (Mus musculus [17]): Dose-dependent effect; Activity (Mus musculus [18]): Active; Activity (Mus musculus [19]): 40%; Activity (Mus musculus [20]): 52%; Activity (Mus musculus [21]): 63%
CCOC(=O)OC(C)OC(=O)CNC(=O)[C@@H](CSSC[C@@H](N)CC[S+](C)[O-])Cc1ccccc1 (some centres undefined)	Active					
CSCC[C@H](N)CSSC[C@@H](Cc1ccccc1)C(=O)NCC(=O)OCc1ccccc1	Active					
CSCC[C@@H](CSSC[C@@H](Cc1ccccc1)C(=O)NCC(=O)OCc1ccccc1)NC(=O)OC(C)OC(=O)C(C)C (some centres undefined)	inactive	inactive	34%	26%	inactive	
CCOC(=O)OC(C)OC(=O)CNC(=O)[C@@H](CSSC[C@H](CC[S+](C)[O-])NC(=O)OC(C)OC(=O)C(C)C)Cc1ccccc1 (some centres undefined)	inactive	inactive	39%	38%	inactive	
O=C(O)CNC(=O)C(CS)Cc1ccccc1 (centres undefined) [THIORPHAN]						Ki (Aminopeptidase N): > 10 µM
CC(OC(=O)N[C@@H](CC[S+](C)[O-])CSSC[C@@H](Cc1ccccc1)C(=O)NCC(=O)OCc1ccccc1)OC(=O)C(C)C (some centres undefined)	inactive	inactive	39%	38%	inactive	
CSCC[C@@H](CSSC[C@@H](Cc1ccccc1)C(=O)NCC(=O)O)NC(=O)OC(C)OC(=O)C(C)C (some centres undefined)	inactive	inactive	34%	31%	inactive	Activity (Mus musculus [22]): 64%; Activity (Mus musculus [23]): 56%; Activity (Mus musculus [24]): 18%; Activity (Mus musculus [25]): 100%; Activity (Mus musculus [26]): Active; Drug metabolism (Plasma [14]): metabolite_detected
